Results from ChEMBL document CHEMBL3763047, “Flavonoid derivatives as selective ABCC1 modulators: Synthesis and functional characterization” (Eur J Med Chem, 2016).
pIC50: −log10 of the molar value. One block for each compound: values may come before it. The source made the active and inactive calls. The rule behind the calls is not given here.

Experiments:
[1] = biological target: T1, Broad substrate specificity ATP-binding cassette transporter ABCG2 (Homo sapiens, UniProt Q9UNQ0); assay: Inhibition of ABCG2 in human MCF7/Topo cells by Hoechst 33342 assay; assay type: cell-based; details: for pIC50: read-out: IC50; for IC50: mcf7/topo
T1 sequence (Q9UNQ0 whole entry): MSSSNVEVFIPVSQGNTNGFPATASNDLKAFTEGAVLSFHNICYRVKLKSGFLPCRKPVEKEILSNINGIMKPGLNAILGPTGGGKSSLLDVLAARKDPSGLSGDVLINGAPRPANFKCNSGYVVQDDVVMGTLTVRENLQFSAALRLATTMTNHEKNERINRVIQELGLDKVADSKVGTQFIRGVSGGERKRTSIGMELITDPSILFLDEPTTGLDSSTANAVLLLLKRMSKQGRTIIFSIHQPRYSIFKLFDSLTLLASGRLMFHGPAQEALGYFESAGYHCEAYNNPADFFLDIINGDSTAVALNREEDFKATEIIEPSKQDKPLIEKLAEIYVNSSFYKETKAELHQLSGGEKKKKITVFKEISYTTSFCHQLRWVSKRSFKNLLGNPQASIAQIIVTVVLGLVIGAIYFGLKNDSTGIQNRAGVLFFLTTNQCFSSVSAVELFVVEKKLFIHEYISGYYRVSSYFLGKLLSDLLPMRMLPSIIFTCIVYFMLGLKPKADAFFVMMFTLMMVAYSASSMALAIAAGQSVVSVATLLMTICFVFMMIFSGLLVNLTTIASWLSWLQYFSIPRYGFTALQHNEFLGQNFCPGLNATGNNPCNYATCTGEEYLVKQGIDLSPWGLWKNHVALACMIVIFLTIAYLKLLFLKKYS

[2] = Chemical stability in DMEM culture medium supplemented with 10% FCS at 37 degC after 48 hrs by RP-HPLC analysis; assay type: physicochemical; details: cattle
Procedure, shortened: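 Compounds held in DMEM with 10% FCS at 37 °C for up to 48 h, then analysed for degradation.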

[3] = biological target: MRP1 (ABCC1) (Homo sapiens, UniProt P33527); assay: (§1) Inhibition of human MRP1 expressed in MDCK2 cells assessed as inhibition of calcein-AM efflux at 30 uM relative to reversan; assay type: cell-based, MDCK-II; details: MDCK2 cells expressing human MRP1, probe calcein-AM, read-out: Imax
MRP1 (ABCC1), sequence (P33527 whole entry): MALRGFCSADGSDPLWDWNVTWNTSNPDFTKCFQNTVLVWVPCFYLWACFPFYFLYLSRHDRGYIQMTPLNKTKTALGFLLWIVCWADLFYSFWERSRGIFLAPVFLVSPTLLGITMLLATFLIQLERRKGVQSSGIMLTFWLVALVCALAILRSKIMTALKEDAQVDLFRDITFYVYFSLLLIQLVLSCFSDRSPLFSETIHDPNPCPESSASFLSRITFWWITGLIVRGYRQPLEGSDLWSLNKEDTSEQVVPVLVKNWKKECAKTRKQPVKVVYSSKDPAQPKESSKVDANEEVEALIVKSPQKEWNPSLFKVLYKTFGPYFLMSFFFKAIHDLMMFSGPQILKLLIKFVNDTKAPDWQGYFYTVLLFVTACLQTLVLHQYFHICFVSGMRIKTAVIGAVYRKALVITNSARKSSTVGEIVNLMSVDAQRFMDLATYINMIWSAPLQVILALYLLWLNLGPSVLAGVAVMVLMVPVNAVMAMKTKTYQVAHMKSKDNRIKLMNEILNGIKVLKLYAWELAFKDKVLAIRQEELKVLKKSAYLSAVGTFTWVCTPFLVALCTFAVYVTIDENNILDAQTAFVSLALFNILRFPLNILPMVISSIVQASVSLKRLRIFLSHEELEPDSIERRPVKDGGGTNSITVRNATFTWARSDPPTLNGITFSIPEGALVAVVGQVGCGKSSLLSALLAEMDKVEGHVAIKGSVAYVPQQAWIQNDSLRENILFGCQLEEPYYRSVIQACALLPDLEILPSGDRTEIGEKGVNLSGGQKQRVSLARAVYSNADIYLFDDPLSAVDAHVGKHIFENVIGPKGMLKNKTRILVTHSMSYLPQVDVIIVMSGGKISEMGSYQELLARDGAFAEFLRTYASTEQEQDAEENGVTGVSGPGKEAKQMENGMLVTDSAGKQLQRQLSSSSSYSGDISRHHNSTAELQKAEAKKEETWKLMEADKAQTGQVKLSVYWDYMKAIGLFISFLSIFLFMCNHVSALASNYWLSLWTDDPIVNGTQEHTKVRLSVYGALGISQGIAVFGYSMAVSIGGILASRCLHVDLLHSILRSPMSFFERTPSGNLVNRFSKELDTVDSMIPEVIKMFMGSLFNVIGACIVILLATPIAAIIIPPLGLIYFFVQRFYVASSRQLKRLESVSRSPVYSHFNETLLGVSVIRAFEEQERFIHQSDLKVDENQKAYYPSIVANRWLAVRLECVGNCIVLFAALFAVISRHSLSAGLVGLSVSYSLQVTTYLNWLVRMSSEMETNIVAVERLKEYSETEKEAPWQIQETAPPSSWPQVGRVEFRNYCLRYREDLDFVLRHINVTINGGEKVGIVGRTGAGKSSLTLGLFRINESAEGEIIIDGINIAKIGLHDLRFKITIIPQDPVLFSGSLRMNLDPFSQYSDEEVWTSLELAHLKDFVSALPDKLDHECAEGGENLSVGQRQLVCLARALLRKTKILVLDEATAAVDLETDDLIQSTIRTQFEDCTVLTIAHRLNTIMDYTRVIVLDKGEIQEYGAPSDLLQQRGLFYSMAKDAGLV
Procedure, shortened: (§2)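 MDCKII-MRP1 cells seeded at 20,000–25,000/well and washed next day with HEPES loading buffer, pH 7.4. Loaded 60 min at 37 °C with 0.5 µM calcein-AM in buffer with BSA and pluronic F127, plus compound (10 nM–100 µM). Cells were PFA-fixed, fluorescence read at 485/535 nm, DMSO control subtracted. […] Mean ± SEM, 2–4 experiments in triplicate.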

[4] = biological target: ATP-dependent translocase ABCB1 (Homo sapiens, UniProt P08183); assay: Inhibition of ABCB1 in human KBV1 cells assessed as inhibition of calcein-AM efflux; assay type: cell-based; details: for pIC50: read-out: IC50; for IC50: kbv1
ATP-dependent translocase ABCB1, sequence (P08183 whole entry): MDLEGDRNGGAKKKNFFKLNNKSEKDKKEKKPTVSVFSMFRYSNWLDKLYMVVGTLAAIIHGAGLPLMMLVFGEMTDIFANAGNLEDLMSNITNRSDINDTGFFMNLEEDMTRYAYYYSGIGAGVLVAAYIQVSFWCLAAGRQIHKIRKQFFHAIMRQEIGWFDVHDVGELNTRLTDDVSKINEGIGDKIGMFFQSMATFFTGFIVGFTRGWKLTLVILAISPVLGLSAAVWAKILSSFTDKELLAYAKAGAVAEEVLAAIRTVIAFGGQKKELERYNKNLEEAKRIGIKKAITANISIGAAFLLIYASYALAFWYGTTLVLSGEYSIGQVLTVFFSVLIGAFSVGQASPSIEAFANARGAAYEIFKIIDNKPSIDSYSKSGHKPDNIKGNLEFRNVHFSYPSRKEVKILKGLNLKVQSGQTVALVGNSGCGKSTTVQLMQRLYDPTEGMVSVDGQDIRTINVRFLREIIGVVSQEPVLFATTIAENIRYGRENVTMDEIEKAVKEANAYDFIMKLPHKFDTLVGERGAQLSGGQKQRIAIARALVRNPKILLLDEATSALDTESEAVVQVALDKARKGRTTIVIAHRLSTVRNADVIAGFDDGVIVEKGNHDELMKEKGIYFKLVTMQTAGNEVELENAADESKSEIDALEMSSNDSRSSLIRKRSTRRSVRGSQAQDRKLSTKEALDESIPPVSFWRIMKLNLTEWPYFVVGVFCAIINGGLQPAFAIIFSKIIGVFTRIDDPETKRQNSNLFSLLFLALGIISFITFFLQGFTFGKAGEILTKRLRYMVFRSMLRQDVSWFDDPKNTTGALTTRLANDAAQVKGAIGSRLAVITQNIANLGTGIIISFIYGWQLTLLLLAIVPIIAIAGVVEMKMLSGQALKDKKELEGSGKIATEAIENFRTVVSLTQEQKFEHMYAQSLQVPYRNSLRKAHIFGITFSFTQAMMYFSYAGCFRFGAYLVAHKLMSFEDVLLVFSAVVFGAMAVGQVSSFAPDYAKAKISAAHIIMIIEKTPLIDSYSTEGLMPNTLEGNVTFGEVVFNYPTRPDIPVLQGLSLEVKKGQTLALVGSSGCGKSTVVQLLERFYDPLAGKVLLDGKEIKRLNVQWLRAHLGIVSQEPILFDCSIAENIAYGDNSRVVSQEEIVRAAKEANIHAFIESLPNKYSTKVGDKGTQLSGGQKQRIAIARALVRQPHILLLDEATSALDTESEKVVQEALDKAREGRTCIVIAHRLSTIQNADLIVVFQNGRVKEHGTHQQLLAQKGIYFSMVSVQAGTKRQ

[5] = biological target: ABCB1 (P-glycoprotein) (Homo sapiens, UniProt P08183); assay: Inhibition of ABCB1 in human KBV1 cells assessed as inhibition of calcein-AM efflux at 1 uM relative to tariquidar; assay type: cell-based; details: probe calcein-AM, read-out: Imax
ABCB1 (P-glycoprotein), sequence (P08183 whole entry): as above

[6] = system: HaCaT; assay: Cytotoxicity against human HaCaT cells at 1 to 10 uM after 140 hrs by kinetic crystal violet staining based assay; assay type: cell-based
Procedure, shortened: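 Spontaneously immortalized human HaCaT keratinocytes in RPMI-1640 with pyruvate, HEPES and added glucose, pre-treated with EDTA before trypsinization. Cytotoxicity followed in a kinetic assay.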

[7] = biological target: Multidrug resistance-associated protein 1 (Homo sapiens, UniProt P33527); assay: as §1; assay type: cell-based, MDCK-II; details: mdck-ii, 30 µM; procedure, shortened: as §2
Multidrug resistance-associated protein 1, sequence (P33527 whole entry): as the sequence (P33527 whole entry) above

[8] = biological target: T2, ABCG2 (BCRP) (Homo sapiens, UniProt Q9UNQ0); assay: Inhibition of ABCG2 in human MCF7/Topo cells at 10 uM by Hoechst 33342 assay relative to fumitremorgin C; assay type: cell-based; details: probe Hoechst 33342, read-out: Imax
T2 sequence (Q9UNQ0 whole entry): T1 sequence (Q9UNQ0 whole entry)
Procedure, shortened: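 Hoechst 33342 microplate assay in ABCG2-overexpressing MCF-7/Topo cells, kept in EMEM with 10% FCS and 550 nM topotecan. Imax relative to 10 µM fumitremorgin C (100%). IC50 from four-parameter logistic fit. Mean ± SEM, 2–4 experiments.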

[9] = system: MDCK2; assay: Antiproliferative activity against human ABCC1 transfected MDCK2 cells assessed as reduction in cell proliferation at 1.5 uM by crystal violet staining based assay; assay type: functional
[10] = system: MDCK2; assay: Antiproliferative activity against human ABCC1 transfected MDCK2 cells assessed as reduction in cell proliferation at 10 uM by crystal violet staining based assay; assay type: functional
Procedure, shortened: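 MDCKII-MRP1 cells transfected with human ABCC1, kept in DMEM with 10% FCS at 37 °C and 5% CO₂. Kinetic crystal violet chemosensitivity assay with the modulator alone; proliferation followed over time.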

SMILES: COC(=O)c1ccc(CN2CCN(c3cc(=O)c4c(OC)cc(OC)cc4o3)CC2)cc1
pIC50 [1]: < 4.00
inhibition at 30 µM [3]: 118%
pIC50 [4]: < 4.00

SMILES: COc1cc(OC)c2c(=O)cc(NCCc3ccc(OC)c(OC)c3)oc2c1
pIC50 [1]: < 4.00
IC50 [4]: Not Active

SMILES: COc1cc(OC)c2c(=O)cc(N3CCN(Cc4ccc(S(C)(=O)=O)cc4)CC3)oc2c1
IC50 [1]: Not Active
IC50 [4]: Not Active

SMILES: COc1cc([C@@H]2c3cc4c(cc3[C@@H](O[C@@H]3O[C@@H]5CO[C@@H](C)O[C@H]5[C@H](O)[C@H]3O)[C@H]3COC(=O)[C@H]23)OCO4)cc(OC)c1O
Activity [9]: Active
Activity [10]: Active

SMILES: COc1cc(OC)c2c(=O)cc(NCCCN3CCOCC3)oc2c1
IC50 [1]: Not Active
inhibition at 30 µM [3]: 14%
IC50 [4]: Not Active

SMILES: COc1cc(OC)c2c(=O)cc(N3CCN(c4ccc([N+](=O)[O-])cc4)CC3)oc2c1
inhibition at 30 µM [3]: 64.1%
IC50 [4]: Not Active
Emax at 10 µM [8]: 22.6%

SMILES: COc1cc(OC)c2c(=O)cc(N3CCN(C)CC3)oc2c1
IC50 [1]: Not Active
IC50 [4]: Not Active

SMILES: COc1cc(OC)c2c(=O)cc(N3CCN(CCc4ccccc4)CC3)oc2c1
pIC50 [1]: < 4.00
Stability [2]: Stable
inhibition at 30 µM [3]: 44.5%
IC50 [4]: Not Active
Activity [6]: Non-toxic

SMILES: COc1cc(OC)c2c(=O)cc(N3CCN(C(=O)c4ccc([N+](=O)[O-])cc4)CC3)oc2c1
IC50 [1]: Not Active
inhibition at 30 µM [3]: 19.7%
IC50 [4]: Not Active

SMILES: COc1cc(OC)c2c(=O)cc(N3CCN(Cc4ccccc4[N+](=O)[O-])CC3)oc2c1
pIC50 [1]: 4.42
inhibition at 30 µM [3]: 68.8%
pIC50 [4]: < 4.00
Emax at 10 µM [8]: 72.6%

SMILES: COc1cc(OC)c2c(=O)cc(N3CCN(CCc4ccc([N+](=O)[O-])cc4)CC3)oc2c1
pIC50 [1]: 4.43
Stability [2]: Stable
inhibition at 30 µM [3]: 118%
pIC50 [4]: 4.48
inhibition at 1 µM [5]: 54.8%
Emax at 10 µM [8]: 31.9%
Activity [6]: Non-toxic

SMILES: COc1cccc2oc(N3CCN(Cc4ccc([N+](=O)[O-])cc4)CC3)cc(=O)c12
IC50 [1]: Not Active
inhibition at 30 µM [3]: 38.8%
IC50 [4]: Not Active

SMILES: COc1cc(OC)c2c(=O)cc(N3CCN(Cc4ccc(NC(C)=O)cc4)CC3)oc2c1
IC50 [1]: Not Active
IC50 [4]: Not Active

SMILES: COc1ccc(CCNC(=O)c2cc(=O)c3c(OCc4ccccc4)cccc3o2)cc1OC
IC50 [4]: Not Active
Emax at 10 µM [8]: 108%

SMILES: COc1cc(OC)c2c(=O)cc(N3CCN(Cc4ccc([N+](=O)[O-])cc4)CC3)oc2c1
pIC50 [1]: 4.06
Stability [2]: Stable
inhibition at 30 µM [3]: 130%
IC50 [4]: Not Active
Emax at 10 µM [8]: 56.9%
Activity [6]: Non-toxic

SMILES: COc1cc(O)c2c(=O)cc(C(=O)N3CCN(Cc4ccc([N+](=O)[O-])cc4)CC3)oc2c1
pIC50 [1]: 4.92
Stability [2]: Stable
inhibition at 30 µM [3]: 70.5%
IC50 [4]: Not Active
Emax at 10 µM [8]: 23.1%
Activity [6]: Non-toxic

More lines, main results first:

pIC50 [1]: < 4.00
Stability [2]: Stable
inhibition at 30 µM [3]: 139%
pIC50 [4]: 4.08
inhibition at 1 µM [5]: 37.7%
SMILES: COc1cc(OC)c2c(=O)cc(C(=O)N3CCN(CCc4ccc([N+](=O)[O-])cc4)CC3)oc2c1
Activity [6]: Non-toxic

pIC50 [1]: 4.42
Imax [7]: 193.3%
pIC50 [4]: 4.48
inhibition at 1 µM [5]: 29.2%
Emax at 10 µM [8]: 44%
SMILES: COc1cc(OC)c2c(=O)cc(N3CCN(Cc4cccc([N+](=O)[O-])c4)CC3)oc2c1

pIC50 [1]: 4.18
inhibition at 30 µM [3]: 141%
pIC50 [4]: 4.23
inhibition at 1 µM [5]: 14.3%
Emax at 10 µM [8]: 50.4%
SMILES: COc1cc(OC)c2c(=O)cc(N3CCN(Cc4ccc(F)c(F)c4)CC3)oc2c1

IC50 [1]: Not Active
IC50 [4]: Not Active
SMILES: COc1cc(OC)c2c(=O)cc(N3CCN(Cc4ccccc4)CC3)oc2c1

pIC50 [4]: 6.66
SMILES: COc1cc2c(cc1OC)CN(CCc1ccc(NC(=O)c3cc(OC)c(OC)cc3NC(=O)c3cnc4ccccc4c3)cc1)CC2

IC50 [1]: Not Active
IC50 [4]: Not Active
SMILES: CN(C)C(=O)CCSC(SCCC(=O)[O-])c1cccc(/C=C/c2ccc3ccc(Cl)cc3n2)c1.[Na+] (centres undefined)

pIC50 [1]: 4.00
inhibition at 30 µM [3]: 115%
pIC50 [4]: < 4.00
Emax at 10 µM [8]: 59.1%
SMILES: COc1cc(OC)c2c(=O)cc(N3CCN(Cc4ccc(C#N)cc4)CC3)oc2c1

pIC50 [1]: < 4.00
inhibition at 30 µM [3]: 136%
pIC50 [4]: 4.44
inhibition at 1 µM [5]: 29.4%
SMILES: COc1cc(OC)c2c(=O)cc(N3CCN(Cc4ccc(SC(F)(F)F)cc4)CC3)oc2c1

pIC50 [1]: < 4.00
Imax [7]: 158.6%
pIC50 [4]: 4.50
inhibition at 1 µM [5]: 21.8%
SMILES: COc1cc(OC)c2c(=O)cc(N3CCN(Cc4ccc(C(F)(F)F)cc4)CC3)oc2c1

pIC50 [1]: < 4.00
inhibition at 30 µM [3]: 98.8%
pIC50 [4]: < 4.00
SMILES: COc1cc(OC)c2c(=O)cc(N3CCN(Cc4ccc(S(=O)(=O)C(F)(F)F)cc4)CC3)oc2c1

pIC50 [1]: < 4.00
inhibition at 30 µM [3]: 73.1%
pIC50 [4]: 4.24
inhibition at 1 µM [5]: 33.4%
SMILES: COc1cc(OC)c2c(=O)cc(C(=O)N3CCN(Cc4ccc([N+](=O)[O-])cc4)CC3)oc2c1
Activity [6]: Non-toxic

pIC50 [1]: < 4.00
IC50 [4]: Not Active
SMILES: COc1ccc(CN2CCN(c3cc(=O)c4c(OC)cc(OC)cc4o3)CC2)cc1

IC50 [1]: Not Active
IC50 [4]: Not Active
SMILES: COc1cc(OC)c2c(=O)cc(N3CCN(Cc4ccc(N)cc4)CC3)oc2c1

pIC50 [1]: 4.46
inhibition at 30 µM [3]: 68.8%
IC50 [4]: Not Active
Emax at 10 µM [8]: 90.5%
SMILES: COc1cc(O)c2c(=O)cc(C(=O)N3CCN(Cc4ccccc4[N+](=O)[O-])CC3)oc2c1
